Test results as given in ChEMBL document CHEMBL1681672, “Antitumor agents 283. Further elaboration of desmosdumotin C analogs as potent antitumor agents: activation of spindle assembly checkpoint as possible mode of action” (2011).
The source made the active and inactive calls. No cut-off for these calls is given here.

Assays:
PC-3 = assay: Antiproliferative activity against human PC3 cells after 3 days by sulforhodamine B assay; format: functional; conditions: for EC50: PC-3, 72 h, read-out: ED50 (the source's name)
Outline: (§1)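 Cells were seeded from freshly trypsinized suspensions at 1500–7500 cells/well and dosed from DMSO-diluted stock. After 3 days of culture, attached cells were fixed with cold 50% TCA and stained with 0.4% SRB. Bound dye was solubilized and absorbance read at 562 nm. ED50 is the concentration giving 50% growth reduction versus untreated cells, averaged from at least three independent determinations. Cells were grown in RPMI-1640 with 25 mM HEPES, 10% FBS and kanamycin.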

HCT-8 = assay: Antiproliferative activity against human HCT8 cells after 3 days by sulforhodamine B assay; format: functional; conditions: HCT-8, 72 h, read-out: ED50 (the source's name); outline: as §1
1A9 = assay: Antiproliferative activity against human 1A9 cells after 3 days by sulforhodamine B assay; format: functional; conditions: 1A9, 72 h, read-out: ED50 (the source's name); outline: as §1
KB = assay: Antiproliferative activity against human KB cells after 3 days by sulforhodamine B assay; format: functional; conditions: 72 h, read-out: ED50 (the source's name); outline: as §1
A549 = assay: Antiproliferative activity against human A549 cells after 3 days by sulforhodamine B assay; format: functional; conditions: A549, 72 h, read-out: ED50 (the source's name); outline: as §1
[1] = Antiproliferative activity against human KBVIN cells expressing P-glycoprotein after 3 days by sulforhodamine B assay; format: functional; conditions: 72 h, read-out: ED50 (the source's name); outline: as §1
MCF7 = assay: Antiproliferative activity against human MCF7 cells after 3 days by sulforhodamine B assay; format: functional; conditions: MCF7, 72 h, read-out: ED50 (the source's name)
HepG2 = assay: Antiproliferative activity against human HepG2 cells after 3 days by sulforhodamine B assay; format: functional; conditions: for EC50: HepG2, 72 h, read-out: ED50 (the source's name); outline: as §1
[2] = Effect on MAD2 mRNA expression in human CL1-5 cells at 0.05 ug/ml after 24 hrs by RT-PCR relative to DMSO control; format: functional
[3] = Effect on Aurora B mRNA expression in human CL1-5 cells at 0.05 ug/ml after 24 hrs by Affymetrix GeneChip microarray relative to DMSO control
[4] = Effect on NEK2A mRNA expression in human CL1-5 cells at 0.05 ug/ml after 24 hrs by Affymetrix GeneChip microarray relative to DMSO control
[5] = Effect on separase mRNA expression in human CL1-5 cells at 0.05 ug/ml after 24 hrs by RT-PCR relative to DMSO control; format: functional
[6] = Effect on cyclinB mRNA expression in human CL1-5 cells at 0.05 ug/ml after 24 hrs by RT-PCR relative to DMSO control; format: functional
[7] = Upregulation of MAD2L1 transcript in human CL1-5 cells at 0.05 ug/ml after 24 hrs by semi-quantitative RT-PCR; format: functional, cell-based
Outline: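 CL1-5 cells were seeded at 2.5×10^5 per 60 mm dish and grown 48 h in RPMI with 10% FBS at 37 °C in 5% CO2. Cells then received DMSO or 0.05 μg/mL compound for 24 h. Total RNA was extracted with TRIzol and MAD2L1 was amplified by RT-PCR, with Gβ-like as the control transcript, and bands were compared on gel.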

[8] = Effect on dynactin mRNA expression in human CL1-5 cells at 0.05 ug/ml after 24 hrs by RT-PCR relative to DMSO control; format: functional
[9] = Effect on securin mRNA expression in human CL1-5 cells at 0.05 ug/ml after 24 hrs by RT-PCR relative to DMSO control; format: functional
[10] = Effect on Aurora A mRNA expression in human CL1-5 cells at 0.05 ug/ml after 24 hrs by Affymetrix GeneChip microarray relative to DMSO control
[11] = Effect on dynein1 mRNA expression in human CL1-5 cells at 0.05 ug/ml after 24 hrs by RT-PCR relative to DMSO control; format: functional
[12] = Effect on CDK1 mRNA expression in human CL1-5 cells at 0.05 ug/ml after 24 hrs by Affymetrix GeneChip microarray relative to DMSO control
[13] = Effect on MAD1 mRNA expression in human CL1-5 cells at 0.05 ug/ml after 24 hrs by RT-PCR relative to DMSO control; format: functional
[14] = Effect on KNSL1 mRNA expression in human CL1-5 cells at 0.05 ug/ml after 24 hrs by RT-PCR relative to DMSO control; format: functional
[15] = Antiproliferative activity against human CL1-5 cells; format: functional; conditions: read-out: ED50 (the source's name)

Structure (SMILES)	EC50 (PC-3) [µM]	EC50 (HCT-8) [µM]	EC50 (KB) [µM]	EC50 (A549) [µM]	EC50 (MCF7) [µM]	EC50 (HepG2) [µM]	EC50 (1A9) [µM]	EC50 [1] [µM]	also measured
COC1=C(CC(C)C)C(=O)/C(=C(O)/C=C/c2ccccc2)C(=O)C1(CC(C)C)CC(C)C	12.4	7.5	7.9	4.4	3.7	14.5	8	8.2	–
CCCCC1=C(OC)C(CCCC)(CCCC)C(=O)/C(=C(O)\C=C\c2ccccc2)C1=O	13	7.8	7	6.4	4.4	23.9	5.9	8.6	–
CC(=O)O[C@H]1C(=O)[C@@]2(C)[C@H]([C@H](OC(=O)c3ccccc3)[C@]3(O)C[C@H](OC(=O)[C@H](O)[C@@H](NC(=O)c4ccccc4)c4ccccc4)C(C)=C1C3(C)C)[C@]1(OC(C)=O)CO[C@@H]1C[C@@H]2O [PACLITAXEL]	0.00887	> 0.1	0.00287	0.00256	> 0.1	> 0.1	0.00209	> 0.1	–
CCCC1=C(OC)C(CCC)(CCC)C(=O)/C(=C(O)\C=C\c2ccc(I)cc2)C1=O	2.8	1.1	1.5	1.4	1.8	2.4	1.8	1.4	–
COC1=C(CCC(C)C)C(=O)/C(=C(O)/C=C/c2ccccc2)C(=O)C1(CCC(C)C)CCC(C)C	–	13	17.5	18.4	25.2	–	16.3	20.3	ED50 (PC-3): inactive; ED50 (HepG2): inactive
CCCC1=C(OC)C(CCC)(CCC)C(=O)/C(=C(O)\C=C\c2ccccc2)C1=O	8.2	3.5	4.6	3.6	–	–	3.7	3.4	–
CCCC1=C(OC)C(CCC)(CCC)C(=O)/C(=C(O)\C=C\c2ccc(Br)cc2)C1=O	4.7	2.6	1.8	2	–	–	1.9	1.8	fold change (FC) [2]: 2; fold change (FC) [3]: 2; fold change (FC) [4]: 2; fold change (FC) [5]: 2; fold change (FC) [6]: 2; Activity [7]: Active; fold change (FC) [8]: 2; fold change (FC) [9]: 2; fold change (FC) [10]: 2; fold change (FC) [11]: 2; fold change (FC) [12]: 2; fold change (FC) [13]: 2; fold change (FC) [14]: 2; EC50 [15]: 0.11 µM
CCCOC1=C(CCC)C(=O)/C(=C(O)/C=C/c2ccccc2)C(=O)C1(CCC)CCC	8.6	2.6	2.7	1.9	1.6	8.3	2	2.4	–

More lines, in order of falling EC50 (HCT-8), values ahead:

EC50 (PC-3) [µM]	EC50 (HCT-8) [µM]	EC50 (KB) [µM]	EC50 (A549) [µM]	EC50 (MCF7) [µM]	EC50 (HepG2) [µM]	Structure (SMILES)	EC50 (1A9) [µM]	EC50 [1] [µM]	also measured
17	15.3	10.6	11.3	9.1	15.5	CCCC1=C(OCCC(C)C)C(CCC)(CCC)C(=O)/C(=C(O)\C=C\c2ccccc2)C1=O	–	19.2	–
12.2	13.7	13.3	10.3	8.2	11.2	COC1=C(CC=C(C)C)C(=O)/C(=C(O)/C=C/c2ccccc2)C(=O)C1(CC=C(C)C)CC=C(C)C [3,3,5-TRIPRENYLDESMOSDUMOTIN C]	–	8.9	–
35.6	11.8	12.8	11.2	–	–	COC1=C(C)C(O)=C(C(=O)/C=C/c2ccccc2)C(=O)C1(C)C [DESMOSDUMOTIN C]	11.2	9.6	–
9.6	8.7	8	7.1	5.3	8	CCCCOC1=C(CCC)C(=O)/C(=C(O)/C=C/c2ccccc2)C(=O)C1(CCC)CCC	–	8.9	–
12.2	8	4.8	1.7	4.4	13.4	CCCC1=C(OCC(C)C)C(CCC)(CCC)C(=O)/C(=C(O)\C=C\c2ccccc2)C1=O	6.9	4.1	–
9.6	7.8	6.4	8.2	5.1	7.3	CCCOC1=C(CCC)C(=O)/C(=C(O)/C=C/c2ccc(I)cc2)C(=O)C1(CCC)CCC	–	6.2	–
8.4	6.7	8.2	7.1	5.8	6.4	CCCC1(CC=C(C)C)C(=O)C(C(=O)/C=C/c2ccccc2)=C(O)C(CCC)(CCC)C1=O (stereo not drawn)	–	7.3	–
12.5	5.6	6.4	4.6	2.6	11.2	CCCC1=C(OCC)C(CCC)(CCC)C(=O)/C(=C(O)\C=C\c2ccccc2)C1=O	4.3	3.5	–
0.0121	0.0242	0.0024	0.0048	0.0121	0.0029	CC[C@]1(O)C[C@H]2CN(CCc3c([nH]c4ccccc34)[C@@](C(=O)OC)(c3cc4c(cc3OC)N(C=O)[C@H]3[C@@](O)(C(=O)OC)[C@H](OC(C)=O)[C@]5(CC)C=CCN6CC[C@]43[C@@H]65)C2)C1 [VINCRISTINE]	–	> 0.1	–
